Source: ChEMBL document CHEMBL1147958, “Evaluation of the anti-inflammatory and anti-nociceptive activities of novel synthesized melatonin analogues” (2007)

What was measured:
[1] = test system: Rattus norvegicus; test: Inhibition of carrageenan-induced paw oedema in Sprague-Dawley rat at 5.13 mg/kg, sc after 1 hr; assay type: functional; conditions: read-out: Inhibition, route subcutaneous
How it was run: (§1)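 Rats (n = 6/group) got the test agent s.c. (0.5 mL) as a 30 min pretreatment. Oedema was induced by sub-plantar 1% lambda-carrageenan in saline into the right hind paw, with saline in the contralateral paw. Paw volume was measured by plethysmometer before injection and at 1, 2, 3 and 4 h, and expressed as % change from pre-drug values.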

[2] = test system: Rattus norvegicus; test: Inhibition of carrageenan-induced paw oedema in Sprague-Dawley rat at 5.13 mg/kg, sc after 2 hrs; assay type: functional; conditions: read-out: Inhibition, route subcutaneous; how it was run: as §1
[3] = test system: Rattus norvegicus; test: Inhibition of carrageenan-induced paw oedema in Sprague-Dawley rat at 5.13 mg/kg, sc after 3 hrs; assay type: functional; conditions: read-out: Inhibition, route subcutaneous; how it was run: as §1
[4] = test system: Rattus norvegicus; test: Inhibition of carrageenan-induced paw oedema in Sprague-Dawley rat at 5.13 mg/kg, sc after 4 hrs; assay type: functional; conditions: read-out: Inhibition, route subcutaneous; how it was run: as §1
[5] = test system: Rattus norvegicus; test: Antinociceptive activity in Sprague-Dawley rat at 5.13 mg/kg, sc assessed as increase in latency time after 1 hr by hot plate method; assay type: functional; conditions: route subcutaneous
How it was run: (§2)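 Rats (n = 6/group) were dosed s.c. 30 min before testing on a hot-plate held at 52 °C, 30 s cut-off. Reaction latency was read at 1 and 2 h and expressed as % increase over each group's pre-drug basal latency, with indomethacin as the reference control. Groups were compared by ANOVA and Duncan's test.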

[6] = test system: Rattus norvegicus; test: Antinociceptive activity in Sprague-Dawley rat at 5.13 mg/kg, sc assessed as increase in latency time after 2 hrs by hot plate method; assay type: functional; conditions: route subcutaneous; how it was run: as §2
[7] = test system: Rattus norvegicus; test: Antinociceptive activity in Sprague-Dawley rat assessed as inhibition of number of indomethacin-induced gastric lesions at 5.13 mg/kg, sc; assay type: functional; conditions: Stomach, route subcutaneous
How it was run: (§3)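 Sprague-Dawley rats (120–130 g, food and water ad libitum) got indomethacin 20 mg/kg s.c. to induce gastric mucosal damage, with the test agent given s.c. at the time of indomethacin injection. Rats were killed 24 h later. Stomachs were opened along the greater curvature, rinsed with saline, and lesions counted and severity-scored on a previously described scale. Results are % decrease versus the indomethacin control.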

[8] = test system: Rattus norvegicus; test: […] in Sprague-Dawley rat assessed as inhibition of indomethacin-induced gastric lesions severity at 5.13 mg/kg, sc; assay type: functional; conditions: Stomach, route subcutaneous; how it was run: as §3
[9] = test system: Mus musculus; test: Antinociceptive activity in Swiss Albino mouse assessed as inhibition of acetic acid-induced writhes per 30 min at 5.13 mg/kg, sc; conditions: 0.5 h, read-out: Inhibition
[10] = test system: Rattus norvegicus; test: Antinociceptive activity in sc dosed Sprague-Dawley rat assessed as increase in latency time after 1 hr by hot plate method; assay type: functional; how it was run: as §2
[11] = test system: Rattus norvegicus; test: Antinociceptive activity in sc dosed Sprague-Dawley rat assessed as increase in latency time after 2 hrs by hot plate method; assay type: functional; how it was run: as §2
[12] = test system: Rattus norvegicus; test: Inhibition of carrageenan-induced paw oedema in Sprague-Dawley rat at 4 mg/kg, sc after 1 hr; assay type: functional; conditions: read-out: Inhibition, route subcutaneous; how it was run: as §1
[13] = test system: Rattus norvegicus; test: Inhibition of carrageenan-induced paw oedema in Sprague-Dawley rat at 4 mg/kg, sc after 2 hrs; assay type: functional; conditions: read-out: Inhibition, route subcutaneous; how it was run: as §1
[14] = test system: Rattus norvegicus; test: Inhibition of carrageenan-induced paw oedema in Sprague-Dawley rat at 4 mg/kg, sc after 3 hrs; assay type: functional; conditions: read-out: Inhibition, route subcutaneous; how it was run: as §1
[15] = test system: Rattus norvegicus; test: Inhibition of carrageenan-induced paw oedema in Sprague-Dawley rat at 4 mg/kg, sc after 4 hrs; assay type: functional; conditions: read-out: Inhibition, route subcutaneous; how it was run: as §1
[16] = test system: Rattus norvegicus; test: Antinociceptive activity in Sprague-Dawley rat at 4 mg/kg, sc assessed as increase in latency time after 1 hr by hot plate method; assay type: functional; conditions: route subcutaneous; how it was run: as §2
[17] = test system: Rattus norvegicus; test: Antinociceptive activity in Sprague-Dawley rat at 4 mg/kg, sc assessed as increase in latency time after 2 hrs by hot plate method; assay type: functional; conditions: route subcutaneous; how it was run: as §2
[18] = test system: Rattus norvegicus; test: […] in Sprague-Dawley rat assessed as inhibition of number of indomethacin-induced gastric lesions at 4 mg/kg, sc; assay type: functional; conditions: Stomach, route subcutaneous; how it was run: as §3
[19] = test system: Rattus norvegicus; test: […] in Sprague-Dawley rat assessed as inhibition of indomethacin-induced gastric lesions severity at 4 mg/kg, sc; assay type: functional; conditions: Stomach, route subcutaneous; how it was run: as §3
[20] = test system: Mus musculus; test: Antinociceptive activity in Swiss Albino mouse assessed as inhibition of acetic acid-induced writhes per 30 min at 4 mg/kg, sc; conditions: 0.5 h, read-out: Inhibition

SMILES: COc1ccc2c(c1)c(CCNC(C)=O)c1n2C(=O)C=C1C
- inhibition in vivo at 5.13 mg/kg [1]: 67.3%
- inhibition in vivo at 5.13 mg/kg [2]: 59.4%
- inhibition in vivo at 5.13 mg/kg [3]: 43%
- inhibition in vivo at 5.13 mg/kg [4]: 28.8%
- Activity [5]: 116.6%
- Activity [6]: 144.6%
- inhibition in vivo at 5.13 mg/kg [7]: 72.6%
- inhibition in vivo at 5.13 mg/kg [8]: 82.6%
- inhibition in vivo at 5.13 mg/kg [9]: 68.7%

SMILES: COc1ccc2c(c1)c(CC(=O)O)c(C)n2C(=O)c1ccc(Cl)cc1 [INDOMETHACIN]
- Activity [10]: 176.7%
- Activity [11]: 286.6%

SMILES: COc1ccc2[nH]cc(CCNC(C)=O)c2c1 [MELATONIN]
- inhibition in vivo at 4 mg/kg [12]: 50.8%
- inhibition in vivo at 4 mg/kg [13]: 50.1%
- inhibition in vivo at 4 mg/kg [14]: 44.4%
- inhibition in vivo at 4 mg/kg [15]: 30%
- Activity [16]: 39.7%
- Activity [17]: 96%
- inhibition in vivo at 4 mg/kg [18]: 56.3%
- inhibition in vivo at 4 mg/kg [19]: 69%
- inhibition in vivo at 4 mg/kg [20]: 55.6%
